Measurements of several laboratories.
Protocols differ between the studies behind these lines.
Target: Rho-associated protein kinase 2 (ROCK2, Homo sapiens, UniProt O75116)

| SMILES | read-out | mode | method | concentration | measurement | value |
| --- | --- | --- | --- | --- | --- | --- |
| CN1CCN(C(=O)c2ccc(NC(=O)Nc3ccc(N(C)c4ccnc(Nc5ccc(CS(C)(=O)=O)cc5)n4)cc3)cc2)CC1 | binding |  |  | 1 µM | remaining binding | 1.5% |
| Cc1cc(O)c(-c2ccc([C@@H](C)CN(C)C)cc2)c2c1[nH]c(=O)c1sccc12 | enzyme activity | inhibitor |  | 0.1 µM | inhibition | 14.6% |
| C#Cc1cnc(Nc2ccnc(CO)c2)nc1Nc1ccccc1S(C)(=O)=NC#N (stereo not drawn) | cell-free assay |  |  | 1 µM | remaining signal | 49% |
| C=CC(=O)N1CCC[C@@H](n2nc(-c3ccc(Oc4ccccc4)cc3)c3c(N)ncnc32)C1 | enzyme activity | inhibitor |  | 1 µM | inhibition | 0% |
| N#Cc1ccc(NC(=O)Nc2ccccc2)cc1 | cell-free assay |  | competition with immobilised ligand | 25 µM | remaining binding | 63% |
| CC#CC(=O)N1CCC[C@H]1c1nc(-c2ccc(C(=O)Nc3ccccn3)cc2)c2c(N)nccn12 | enzyme activity | inhibitor |  | 1 µM | inhibition | 29% |
| C[C@H]1CC[C@H](n2c3cnccc3c3cnc(Nc4ccc5c(n4)CCN(C(=O)CO)C5)nc32)CC1 | cell-free assay |  |  | 1 µM | remaining signal | 95% |
| C#Cc1cc(-c2cc(Nc3nc(N[C@@H](C)c4ccc(F)cn4)ncc3Cl)n[nH]2)ccc1C=O | enzyme activity | inhibitor |  | 0.2 µM | inhibition | 5.91% |
| CCCCC(=O)Nc1ccc(-c2ccc3ncn(CCC)c(=O)c3c2)cn1 | binding |  | competition with immobilised ligand | 0.5 µM | remaining binding | 100% |
